{"source": "ChEMBL document CHEMBL4354797", "about": "“Novel Pyrazolo[4,3- d]pyrimidine as Potent and Orally Active Inducible Nitric Oxide Synthase (iNOS) Dimerization Inhibitor with Efficacy in Rheumatoid Arthritis Mouse Model” (J Med Chem, 2019)", "note": "Active and inactive are the calls of the source. The calls are words filed in the database; no cut-off is given here."}
{"tested_on": "RAW264.7", "experiment": "Antiinflammatory activity in mouse RAW264.7 cells assessed as inhibition of LPS-induced NO production at 10 uM preincubated for 1 hr followed by LPS addition and measured after 24 hrs by Griess reagent-based assay relative to control", "format": "functional", "method_in_brief": "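RAW 264.7 cells pretreated with compound for 1 h, then LPS 1 µg/mL for 24 h. Single-point inhibition at 10 µM. IC50 by regression of inhibition over several concentrations. At least three independent experiments.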", "units": {"inhibition at 10 µM": "%"}}
{"smiles": "CCCc1nn(C)c2c(NCCc3ccc(OC)cc3)nc(-c3cc(OC)c(OC)c(OC)c3)nc12", "inhibition at 10 µM": 10.2}
{"smiles": "CCCc1nn(C)c2c(Nc3ccccc3)nc(/C=C/c3cc(OC)c(OC)c(OC)c3)nc12", "inhibition at 10 µM": 48.1}
{"smiles": "CCCc1nn(C)c2c(NCCCN3CCOCC3)nc(/C=C/c3ccccc3)nc12", "inhibition at 10 µM": 42.4}
{"smiles": "CCCc1nn(C)c2c(Nc3ccc(C(=O)OC)cc3)nc(/C=C/c3ccccc3)nc12", "inhibition at 10 µM": 42.4}
{"smiles": "CCCc1nn(C)c2c(Nc3ccc(C(=O)OC)cc3)nc(/C=C/c3cc(OC)c(OC)c(OC)c3)nc12", "inhibition at 10 µM": 10.3}
{"smiles": "CCCc1nn(C)c2c(NCCc3ccc(Cl)cc3)nc(/C=C/c3ccccc3)nc12", "inhibition at 10 µM": 10.7}
{"smiles": "CCCc1nn(C)c2c(NCc3ccccc3Cl)nc(/C=C/c3cc(OC)c(OC)c(OC)c3)nc12", "inhibition at 10 µM": 90}
{"smiles": "CCCc1nn(C)c2c(Nc3ccc(OC(F)(F)F)cc3)nc(/C=C/c3cc(OC)c(OC)c(OC)c3)nc12", "inhibition at 10 µM": 16.4}
{"smiles": "CCCc1nn(C)c2c(NCCc3ccccc3)nc(/C=C/c3ccccc3)nc12", "inhibition at 10 µM": 48.6}
{"smiles": "CCCCNC(=O)c1ccc(Nc2nc(-c3cc(OC)c(OC)c(OC)c3)nc3c(CCC)nn(C)c23)cc1", "inhibition": "inactive"}
{"smiles": "CCCc1nn(C)c2c(NCCc3ccc(Cl)cc3)nc(-c3cc(OC)c(OC)c(OC)c3)nc12", "inhibition at 10 µM": 22.2}
{"smiles": "CCCc1nn(C)c2c(Nc3ccc(C(=O)NC(C)(C)C)cc3)nc(/C=C/c3cc(OC)c(OC)c(OC)c3)nc12", "inhibition at 10 µM": 10.6}
{"smiles": "CCCc1nn(C)c2c(Nc3cccc(Br)c3)nc(/C=C/c3cc(OC)c(OC)c(OC)c3)nc12", "inhibition at 10 µM": 31}
{"smiles": "CCCc1nn(C)c2c(N3CCCCC3)nc(/C=C/c3cc(OC)c(OC)c(OC)c3)nc12", "inhibition at 10 µM": 16.3}
{"smiles": "CCCc1nn(C)c2c(Nc3ccc(C(=O)N4CCN(CC)CC4)cc3)nc(-c3cc(OC)c(OC)c(OC)c3)nc12", "inhibition at 10 µM": 27.6}
{"smiles": "CCCCNC(=O)c1ccc(Nc2nc(/C=C/c3cc(OC)c(OC)c(OC)c3)nc3c(CCC)nn(C)c23)cc1", "inhibition at 10 µM": 35.9}
{"smiles": "CCCc1nn(C)c2c(NCc3ccc(OC)cc3)nc(/C=C/c3cc(OC)c(OC)c(OC)c3)nc12", "inhibition at 10 µM": 73.1}
{"smiles": "CCCc1nn(C)c2c(N3CCCCC3)nc(-c3cc(OC)c(OC)c(OC)c3)nc12", "inhibition at 10 µM": 7.6}
{"smiles": "CCCc1nn(C)c2c(NCCc3ccccc3F)nc(/C=C/c3cc(OC)c(OC)c(OC)c3)nc12", "inhibition at 10 µM": 85}
{"smiles": "CCCc1nn(C)c2c(NC(C)CC)nc(/C=C/c3cc(OC)c(OC)c(OC)c3)nc12", "note": "(centres undefined)", "inhibition at 10 µM": 75}
{"smiles": "CCCc1nn(C)c2c(Nc3cccc(C)c3)nc(-c3cc(OC)c(OC)c(OC)c3)nc12", "inhibition": "inactive"}
{"smiles": "CCCc1nn(C)c2c(NCc3ccc(OC)cc3)nc(/C=C/c3ccco3)nc12", "inhibition at 10 µM": 43.8}
{"smiles": "CCCc1nn(C)c2c(N(C)C)nc(-c3cc(OC)c(OC)c(OC)c3)nc12", "inhibition at 10 µM": 21.2}
{"smiles": "CCCc1nn(C)c2c(NCCc3ccccc3F)nc(/C=C/c3ccccc3)nc12", "inhibition at 10 µM": 43.9}
{"smiles": "CCCc1nn(C)c2c(Nc3cccc(C)c3)nc(/C=C/c3ccccc3)nc12", "inhibition at 10 µM": 15.3}
{"smiles": "CCCc1nn(C)c2c(NCc3ccc(Cl)cc3)nc(/C=C/c3cc(OC)c(OC)c(OC)c3)nc12", "inhibition at 10 µM": 67.2}
{"smiles": "CCCc1nn(C)c2c(N3CCOCC3)nc(/C=C/c3ccccc3)nc12", "inhibition at 10 µM": 10.2}
{"smiles": "CCCc1nn(C)c2c(Nc3ccc(C(=O)O)cc3)nc(/C=C/c3cc(OC)c(OC)c(OC)c3)nc12", "inhibition at 10 µM": 15.3}
{"smiles": "CCCc1nn(C)c2c(Nc3ccc(OC)cc3)nc(/C=C/c3cc(OC)c(OC)c(OC)c3)nc12", "inhibition at 10 µM": 63.2}
{"smiles": "CCCc1nn(C)c2c(Nc3cccc(C(F)(F)F)c3)nc(/C=C/c3ccco3)nc12", "inhibition at 10 µM": 8.9}
{"smiles": "CCCc1nn(C)c2c(Nc3ccccc3)nc(-c3cc(OC)c(OC)c(OC)c3)nc12", "inhibition at 10 µM": 22.2}
{"smiles": "CCCc1nn(C)c2c(NCc3cccc(OC)c3)nc(/C=C/c3cc(OC)c(OC)c(OC)c3)nc12", "inhibition at 10 µM": 70.9}
{"smiles": "CCCc1nn(C)c2c(N(C)C)nc(/C=C/c3cc(OC)c(OC)c(OC)c3)nc12", "inhibition at 10 µM": 82.1}
{"smiles": "CCCc1nn(C)c2c(NCCc3ccccc3)nc(/C=C/c3cc(OC)c(OC)c(OC)c3)nc12", "inhibition at 10 µM": 86.1}
{"smiles": "CCCc1nn(C)c2c(N3CCCC3)nc(/C=C/c3cc(OC)c(OC)c(OC)c3)nc12", "inhibition at 10 µM": 15.5}
{"smiles": "CCCc1nn(C)c2c(NCc3ccc(F)cc3)nc(/C=C/c3ccco3)nc12", "inhibition at 10 µM": 50.7}
{"smiles": "CCCc1nn(C)c2c(NCc3ccc(F)cc3)nc(/C=C/c3cc(OC)c(OC)c(OC)c3)nc12", "inhibition at 10 µM": 69.7}
{"smiles": "CCCc1nn(C)c2c(NCCc3ccccc3Cl)nc(/C=C/c3cc(OC)c(OC)c(OC)c3)nc12", "inhibition at 10 µM": 46.9}
{"smiles": "CCCc1nn(C)c2c(NCCc3ccccc3)nc(/C=C/c3ccco3)nc12", "inhibition at 10 µM": 36.4}
{"smiles": "CCCc1nn(C)c2c(Nc3cccc(C(F)(F)F)c3)nc(-c3cc(OC)c(OC)c(OC)c3)nc12", "inhibition": "inactive"}
{"smiles": "CCCc1nn(C)c2c(N(C)C)nc(/C=C/c3ccco3)nc12", "inhibition at 10 µM": 30.6}
{"smiles": "CCCc1nn(C)c2c(N3CCCCC3)nc(/C=C/c3ccccc3)nc12", "inhibition at 10 µM": 7.7}
{"smiles": "CCCc1nn(C)c2c(NCc3ccc(C(F)(F)F)cc3)nc(/C=C/c3cc(OC)c(OC)c(OC)c3)nc12", "inhibition at 10 µM": 54.6}
{"smiles": "CCCc1nn(C)c2c(NCc3cccc(OC)c3)nc(/C=C/c3ccco3)nc12", "inhibition at 10 µM": 35.6}
{"smiles": "CCCc1nn(C)c2c(N3CCN(CC)CC3)nc(/C=C/c3cc(OC)c(OC)c(OC)c3)nc12", "inhibition at 10 µM": 28.3}
{"smiles": "CCCc1nn(C)c2c(NCCc3ccccc3Cl)nc(/C=C/c3ccco3)nc12", "inhibition at 10 µM": 70.8}
{"smiles": "CCCc1nn(C)c2c(N3CCN(CC)CC3)nc(/C=C/c3ccccc3)nc12", "inhibition at 10 µM": 10.2}
{"smiles": "CCCc1nn(C)c2c(NCc3ccco3)nc(/C=C/c3ccco3)nc12", "inhibition at 10 µM": 52.3}
{"smiles": "CCCc1nn(C)c2c(NCCc3ccc(OC)cc3)nc(/C=C/c3ccccc3)nc12", "inhibition at 10 µM": 48}
{"smiles": "CCCc1nn(C)c2c(NC)nc(-c3cc(OC)c(OC)c(OC)c3)nc12", "inhibition at 10 µM": 21.6}
{"smiles": "CCCc1nn(C)c2c(NCCc3cccc(Cl)c3)nc(/C=C/c3cc(OC)c(OC)c(OC)c3)nc12", "inhibition at 10 µM": 80}
{"smiles": "CCCc1nn(C)c2c(NCc3ccc(Cl)cc3)nc(/C=C/c3ccccc3)nc12", "inhibition at 10 µM": 24.2}
{"smiles": "CCCc1nn(C)c2c(Nc3ccc(Br)cc3)nc(/C=C/c3cc(OC)c(OC)c(OC)c3)nc12", "inhibition at 10 µM": 33}
{"smiles": "CCCc1nn(C)c2c(NCc3ccccc3OC)nc(/C=C/c3ccco3)nc12", "inhibition at 10 µM": 38.4}
{"smiles": "CCCc1nn(C)c2c(Nc3ccc(C(=O)OC)cc3)nc(-c3cc(OC)c(OC)c(OC)c3)nc12", "inhibition at 10 µM": 17.3}
{"smiles": "CCCc1nn(C)c2c(NCCc3ccccc3Cl)nc(/C=C/c3ccccc3)nc12", "inhibition at 10 µM": 14.3}
{"smiles": "CCCc1nn(C)c2c(NCc3ccc(Br)cc3)nc(/C=C/c3ccco3)nc12", "inhibition at 10 µM": 40.6}
{"smiles": "CCCc1nn(C)c2c(Nc3ccccc3Br)nc(/C=C/c3cc(OC)c(OC)c(OC)c3)nc12", "inhibition at 10 µM": 38.5}
{"smiles": "CCCc1nn(C)c2c(NC(C)C)nc(/C=C/c3ccco3)nc12", "inhibition at 10 µM": 37.7}
{"smiles": "CCCc1nn(C)c2c(NCc3ccco3)nc(/C=C/c3cc(OC)c(OC)c(OC)c3)nc12", "inhibition at 10 µM": 62.1}
{"smiles": "CCCc1nn(C)c2c(Nc3ccc(C(=O)N4CCN(CC)CC4)cc3)nc(/C=C/c3cc(OC)c(OC)c(OC)c3)nc12", "inhibition at 10 µM": 15.4}
{"smiles": "CCCc1nn(C)c2c(NCc3ccccc3Cl)nc(/C=C/c3ccco3)nc12", "inhibition at 10 µM": 54.8}
{"smiles": "CCCc1nn(C)c2c(N(C)C)nc(/C=C/c3ccccc3)nc12", "inhibition at 10 µM": 27.1}
{"smiles": "CCCc1nn(C)c2c(Nc3ccccc3C)nc(/C=C/c3cc(OC)c(OC)c(OC)c3)nc12", "inhibition at 10 µM": 54.4}
{"smiles": "CCCc1nn(C)c2c(NCc3ccc(C(F)(F)F)cc3)nc(/C=C/c3ccco3)nc12", "inhibition at 10 µM": 50.2}
{"smiles": "CCCc1nn(C)c2c(Nc3ccc(Cl)cc3)nc(/C=C/c3cc(OC)c(OC)c(OC)c3)nc12", "inhibition at 10 µM": 25.3}
{"smiles": "CCCc1nn(C)c2c(Nc3cccc(C(F)(F)F)c3)nc(/C=C/c3ccccc3)nc12", "inhibition at 10 µM": 14.6}
{"smiles": "CCCc1nn(C)c2c(N3CCOCC3)nc(/C=C/c3cc(OC)c(OC)c(OC)c3)nc12", "inhibition at 10 µM": 81}
{"smiles": "CCCc1nn(C)c2c(Nc3cccc(C(F)(F)F)c3)nc(/C=C/c3cc(OC)c(OC)c(OC)c3)nc12", "inhibition at 10 µM": 38.2}
{"smiles": "CCCc1nn(C)c2c(N3CCOCC3)nc(-c3cc(OC)c(OC)c(OC)c3)nc12", "inhibition at 10 µM": 5.2}
{"smiles": "CCCc1nn(C)c2c(Nc3ccc(F)c(C(F)(F)F)c3)nc(/C=C/c3cc(OC)c(OC)c(OC)c3)nc12", "inhibition at 10 µM": 82.6}
{"smiles": "CCCc1nn(C)c2c(NCc3ccc(Br)cc3)nc(/C=C/c3cc(OC)c(OC)c(OC)c3)nc12", "inhibition at 10 µM": 53.9}
{"smiles": "CCCc1nn(C)c2c(NCCc3ccccc3)nc(-c3cc(OC)c(OC)c(OC)c3)nc12", "inhibition at 10 µM": 20.2}
{"smiles": "CCCc1nn(C)c2c(N3CCCC3)nc(/C=C/c3ccccc3)nc12", "inhibition at 10 µM": 6.3}
{"smiles": "CCCc1nn(C)c2c(Nc3cccc(C)c3)nc(/C=C/c3ccco3)nc12", "inhibition at 10 µM": 8.9}
{"smiles": "CCCc1nn(C)c2c(Nc3cccc(C)c3)nc(/C=C/c3cc(OC)c(OC)c(OC)c3)nc12", "inhibition at 10 µM": 25.8}
{"smiles": "CCCc1nn(C)c2c(Nc3ccc(C(F)(F)F)cc3)nc(/C=C/c3cc(OC)c(OC)c(OC)c3)nc12", "inhibition at 10 µM": 37.8}
{"smiles": "CCCc1nn(C)c2c(NCCc3ccc(O)cc3)nc(/C=C/c3cc(OC)c(OC)c(OC)c3)nc12", "inhibition at 10 µM": 15}
{"smiles": "CCCc1nn(C)c2c(NCCc3ccccc3F)nc(/C=C/c3ccco3)nc12", "inhibition at 10 µM": 73}
